Assay outcomes deposited in PubChem BioAssay by several laboratories.
FAS-TE inh – FAS thioesterase domain inhibitors, primary screen, biochemical, fluorescence intensity, uHTS. Fatty acid synthase (Homo sapiens), P49327. inhibition, % at 15 µM. actives 0.67% (n = 360,000). recombinant FAS-TE, OMFH fluorogenic substrate, fluorescence endpoint;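 active = compounds whose normalised, plate-corrected inhibition of enzyme fluorescence in the single-dose primary screen is 50% or more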;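 also: 0% = DMSO with enzyme and 100% = substrate without enzyme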
SENP1 FRET inh – human SENP1 catalytic domain inhibitors, primary screen, biochemical, FRET, uHTS; recombinant SENP1 catalytic domain, CyPet-SUMO1-YPet FRET cleavage; inhibition, % at 10 µM; actives 0.21% (n = 360,000); AID 624204, 2012;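 active = inhibition at least 30% at 10 µM, raw YFP signal under a set limit, fluorescence ratio 0.5 to 1.5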;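 also: 0% = enzyme with DMSO and 100% = no enzyme wells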
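Test system: hSENP1 catalytic domain, recombinant; Amount: 20 pM final SENP1 enzyme; Medium: Tris pH 8 buffer plus EDTA, NaCl, BME, BSA, NP40, catalase; Schedule: 50 min enzyme reaction, room temperature, light-protected; Technique: FRET fluorescence in CFP and YFP emission channels; Controls: no-enzyme wells low, DMSO-plus-enzyme wells high control.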
ABCB6 inh MLPCN – ABCB6 transporter inhibitors, primary screen, K562-ABCB6 cells, flow cytometry, MLPCN library. AID 602162, 2011. ATP-binding cassette sub-family B member 6 (Homo sapiens), Q9NP58. K562-ABCB6 porphyrin accumulation, 1 h; active compounds read low. fluorescence ratio to DMSO, % at 10 µM. actives 0.19% (n = 360,000);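 active = fluorescence ratio to DMSO below 75%, the collection mean minus 3 SD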;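 also: signal is porphyrin accumulated inside mitochondria; 100% equals median channel fluorescence of DMSO control wells; lower ratio means ABCB6 inhibition with less porphyrin fluorescence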
Target sequence (Q9NP58 whole entry, looked up): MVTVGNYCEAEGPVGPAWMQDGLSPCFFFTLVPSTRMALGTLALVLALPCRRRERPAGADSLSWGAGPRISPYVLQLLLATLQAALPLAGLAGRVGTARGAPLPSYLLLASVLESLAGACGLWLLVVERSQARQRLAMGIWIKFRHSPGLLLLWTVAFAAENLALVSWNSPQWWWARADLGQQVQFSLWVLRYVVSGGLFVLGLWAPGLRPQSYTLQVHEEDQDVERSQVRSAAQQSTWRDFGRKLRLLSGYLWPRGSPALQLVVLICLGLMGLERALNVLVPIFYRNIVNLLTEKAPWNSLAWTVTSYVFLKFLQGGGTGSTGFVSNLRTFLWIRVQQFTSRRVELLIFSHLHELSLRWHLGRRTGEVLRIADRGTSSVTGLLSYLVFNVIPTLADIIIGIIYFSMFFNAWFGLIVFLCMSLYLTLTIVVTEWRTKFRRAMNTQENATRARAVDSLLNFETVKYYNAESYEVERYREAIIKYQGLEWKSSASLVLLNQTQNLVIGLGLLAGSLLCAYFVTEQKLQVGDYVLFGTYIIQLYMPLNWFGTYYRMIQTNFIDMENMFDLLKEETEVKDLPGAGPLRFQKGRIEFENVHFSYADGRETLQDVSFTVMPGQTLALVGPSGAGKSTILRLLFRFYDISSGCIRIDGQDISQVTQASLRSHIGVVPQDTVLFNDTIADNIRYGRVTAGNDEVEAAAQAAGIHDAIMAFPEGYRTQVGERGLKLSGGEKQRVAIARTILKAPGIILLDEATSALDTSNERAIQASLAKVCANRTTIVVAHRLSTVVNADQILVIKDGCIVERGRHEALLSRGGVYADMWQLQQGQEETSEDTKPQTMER
hiPSC survival – enhancers of single-cell hiPSC survival, primary screen, ATPlite luminescence. 100% = ROCK inhibitor wells, 0% = DMSO. survival enhancement, % at 20 µM. actives 0.044% (n = 360,000); in the data active = survival enhancement above about 18%;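 also: cells exposed to compounds for 16 hours before the ATP read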
The depositor's hits bear a star. A selection: hits, their analogues and other compounds. The true share with any hit is near 1.1%.

SMILES	FAS-TE inh	SENP1 FRET inh	ABCB6 inh MLPCN	hiPSC survival
O=C(O)CN1C(=O)/C(=C\c2cc(Br)ccc2OCc2ccc(Cl)cc2Cl)SC1=S	86*	2	103	0
O=C1c2ccccc2C(=O)N1Nc1ccc([N+](=O)[O-])cc1[N+](=O)[O-]	5	0	98	0
Cc1ccc(S(C)(=O)=O)cc1C(=O)Nc1ccc(S(=O)(=O)Nc2nccs2)cc1	-7	0	93	-1
O=C1[C@H]2[C@@H](c3ccc(F)cc3)N3C(=O)N(c4ccc(Br)cc4)C(=O)[C@@]3(Cc3ccccc3)[C@H]2C(=O)N1C1CCCCC1	92*	3	97	-4
Cc1cc(C(=O)Nc2ccccc2C(=O)O)ccc1NC(=O)COc1cccc(C)c1C	21	0	101	0
CCC(=O)OCCNc1cc(SCCC(=O)OC)c2nonc2c1[N+](=O)[O-]	24	-28	95	-2
O=C(CCNC(=O)c1ccc([N+](=O)[O-])cc1)Nc1ccccc1N1CCCC1	33	-2	101	0
C/C(=N/NC(=O)Cn1nc2ccccc2n1)c1ccc(F)cc1	-2	4	74*	-2
Cc1ccc(-n2c(Cl)c(Cl)nc(Cl)c2=O)cc1	78*	-19	80	2
O=C(COC(=O)c1cc(=O)[nH]c2ccccc12)NCc1ccc(Cl)cc1	5	5	95	0
O=C(Nc1ccc(Br)cc1)c1cc([N+](=O)[O-])cc([N+](=O)[O-])c1	55*	2	97	-1
CCOC(=O)c1ccc(NC(=O)CCNC(=O)c2ccc([N+](=O)[O-])cc2)cc1	50	5	99	0
Cc1ccc(NC(=O)/C(=C/c2cccc([N+](=O)[O-])c2)NC(=O)C2CCCCC2)cc1	4	1	72*	-4
C=CCN1c2ccccc2[C@]23C[C@@H](C(=O)OC)N(C(=O)C4CCC4)C2=NC(C(=O)OC)=C(C(=O)OC)[C@H]13	32	1	92	-1
Cn1cccc1CC(=O)N/N=C/c1cccc2ccccc12	-6	-2	94	-1
CCC(CC)C(=O)Nc1cc([N+](=O)[O-])ccc1Cl	17	-1	94	-1
CCOC1=C2[C@H](c3ccccc3)N(S(=O)(=O)c3ccc(C)cc3)C[C@H]2n2c(=O)n(-c3ccccc3)c(=O)n2C1	41	-1	100	-2
Cc1c(NC(C)c2ccccc2O)c(=O)n(-c2ccccc2)n1C (stereo not drawn)	-7	4	54*	0
COC(=O)C(NC(=O)c1ccccc1)=C1CCCCC1	-3	-1	74*	4
O=C1NC(=S)N(C(=O)c2ccc(F)cc2)/C1=C/c1cccnc1	-5	4	15*	0
CCN=C1S/C(=C/c2ccc(-c3ccc(Cl)cc3C(=O)O)o2)C(=O)N1CC	2	-23	71*	0
Cc1cc(-c2ccccc2C(=O)O)on1	-3	0	103	0
Cc1ccc(C2CC(C(F)(F)F)n3nc(C(=O)Nc4c(C)n(C)n(-c5ccccc5)c4=O)cc3N2)cc1 (stereo not drawn)	-4	-30	103	0
O=C(c1ccc(F)cc1Cl)N(Cc1ccco1)C1CCS(=O)(=O)C1 (stereo not drawn)	-2	-2	95	1
NC(Cc1ccc(Cl)cc1)c1csc(Nc2ccc(-c3ccccc3)nn2)n1 (stereo not drawn)	-7	-5	96	-4
SMILES	FAS-TE inh	SENP1 FRET inh	ABCB6 inh MLPCN	hiPSC survival
COc1cc2c(cc1OC)C(c1cc(Br)ccc1F)N(C(=O)CCl)CC2 (stereo not drawn)	21	2	98	21*
Cc1cccc(C(=O)NN(C)c2nc(-c3ccccc3)nnc2C(F)(F)F)c1	-5	0	69*	-3
COC(=O)c1sccc1-c1ccc(/C=N/OC(=O)c2ccccc2)o1	19	-5	54*	-2
O=C(Nc1nc(-c2ccccc2)cs1)c1cccc([N+](=O)[O-])c1	57*	3	94	2
CCOC(=O)C(C(=O)NCc1ccc(F)cc1)c1ncc(C(F)(F)F)cc1Cl (stereo not drawn)	23	0	105	6
O=C(/C=C/c1ccccc1)NC(=S)Nc1ccccc1	8	1	91	0
COc1cc(OC)c2c(-c3ccccc3)cc(=O)oc2c1C(CC(=O)N1CCOCC1)c1ccc(N(C)C)cc1 (stereo not drawn)	22	-2	98	0
O=C(OCn1ncc(Cl)c(Cl)c1=O)c1cccc(C(F)(F)F)c1	32	2	96	75*
CCN(CC)c1ccc(N)cc1	-3	54*	370	-2
COc1ccc(S(=O)(=O)N2CCOCC2)cc1C(=O)N(C)Cc1ccco1	-5	4	97	0
CCOC(=O)CSc1nc2ccc(Nc3nc(N4CCOCC4)nc(N4CCOCC4)n3)cc2s1	54*	-16	96	-1
CNc1c(NC(=O)C2CCC(C)CC2)c(=O)oc2ccccc12 (stereo not drawn)	-4	1	95	-1
C=CCn1c(Sc2nnc(C)s2)nc2c1c(=O)[nH]c(=O)n2C	0	-1	68*	-2
COc1cccc(OCC(=O)Nc2ccccc2-c2ccccc2)c1	25	1	100	0
Cc1cccc(C(=O)OCC(=O)c2ccc(CC(=O)N3CCOCC3)s2)c1C	4	-36	101	3
Cc1ccc(S(=O)(=O)c2ccc([N+](=O)[O-])o2)cc1	37	0	50*	-1
CC1=NN(c2ccccc2)C(=O)/C1=C\C=C1/N(C)c2ccccc2C1(C)C	20	48*	112	0
COCCc1ccc(OC2(C)CCN(Cc3cccc(OCOC)c3)C2)cc1 (stereo not drawn)	-5	-3	98	0
O=C(COC(=O)Cc1ccccc1F)NC(=O)NC1CCCC1	-4	5	96	0
CCC1NC(=O)c2cc3ccccc3cc2-n2c1nc1cc(C)cc(C)c1c2=O (stereo not drawn)	-2	-4	100	4
O=S(=O)(/C=C/c1ccccc1)N1CCN(c2cccc(Cl)c2)CC1	30	2	69*	-2
COC(=O)c1ccc2c(=O)[nH]c(COC(=O)CCC(=O)c3ccc(Cl)cc3)nc2c1	-4	-17	107	0
NS(=O)(=O)c1ccc(CNC(=O)Cc2ccsc2)cc1	-8	-2	98	0
CCOc1cc(Br)c(Br)c(C=Nc2ccc(NC(C)=O)cc2)c1O	-8	41*	90	1
